Assay outcomes from PubChem BioAssay.
MOR-DOR ag-1: OPRM1-OPRD1 heterodimerization agonism; AID 504326; P35372+P41143; hit rate 0.3% among 340,000; cells, luminescence; activation, % at 9.3 µM
Target sequence (P35372 whole entry, looked up): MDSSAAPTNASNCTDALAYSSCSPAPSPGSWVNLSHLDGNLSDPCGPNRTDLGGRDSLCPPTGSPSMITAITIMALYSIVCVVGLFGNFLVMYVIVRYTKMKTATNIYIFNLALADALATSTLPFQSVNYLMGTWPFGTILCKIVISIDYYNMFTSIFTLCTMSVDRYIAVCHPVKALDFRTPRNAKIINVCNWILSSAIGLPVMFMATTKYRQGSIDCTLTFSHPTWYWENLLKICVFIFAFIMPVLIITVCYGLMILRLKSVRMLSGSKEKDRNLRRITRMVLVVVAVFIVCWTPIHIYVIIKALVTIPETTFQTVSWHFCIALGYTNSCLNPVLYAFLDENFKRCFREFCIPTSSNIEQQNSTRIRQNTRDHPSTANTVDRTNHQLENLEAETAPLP
Target sequence (P41143 whole entry, looked up): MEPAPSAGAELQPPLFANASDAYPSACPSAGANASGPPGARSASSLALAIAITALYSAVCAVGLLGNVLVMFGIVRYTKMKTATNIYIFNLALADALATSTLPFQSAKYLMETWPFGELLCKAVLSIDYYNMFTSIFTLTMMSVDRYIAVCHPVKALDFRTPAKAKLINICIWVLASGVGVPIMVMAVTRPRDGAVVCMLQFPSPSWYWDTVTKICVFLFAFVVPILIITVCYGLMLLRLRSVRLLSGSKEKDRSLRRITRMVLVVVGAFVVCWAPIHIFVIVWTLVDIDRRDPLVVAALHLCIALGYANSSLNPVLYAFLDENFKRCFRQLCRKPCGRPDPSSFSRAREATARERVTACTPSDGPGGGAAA
HTR5A inv ctr: counter-screen for OPRM1-OPRD1 inverse agonists: human HTR5A inverse agonism; P47898; HTR5A cell line, luminescence; inhibition, % at 9.3 µM; hit rate 0.083% among 340,000; AID 504634; in the data active = inhibition mostly above about 23%, no sharp cut-off; inactive = mostly below about 18%
MC4R barr agon: human MC4R agonism via beta-arrestin | P32245 | U2OS MC4R beta-arrestin complementation, luminescence; percent of melanotan II response, DMSO zero | activation, % at 8.9 µM | hit rate 0.98% among 360,000;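 active = activation above a per-plate cutoff, the mean activation of sample wells on that plate plus 3 SD, cut at about 8% in these data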
HTR5A ag: HTR5A agonism, opioid heterodimer counter-screen; activation, % at 9.3 µM; P47898; hit rate 0.61% among 340,000; HTR5A agonist assay, luminescence, cell-based; in the data active = activation mostly above about 9.5%, no sharp cut-off; inactive = mostly below about 7.6%
MC4R antag cAMP: blocks human MC4R cAMP signaling; inhibition, % at 6.5 µM; AID 540295; hit rate 0.48% among 360,000; MC4R-expressing cells, MTII-stimulated cAMP, LANCE TR-FRET;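 active = inhibition above its plate's cutoff, the mean of tested wells on that plate plus 3 SD, cut at about 29% in these data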
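material = U2OS cells stably expressing human melanocortin 4 receptor (MC4R) | also added = Melanotan II challenge | dosing = single nominal compound dose of 6.5 µM | detection = TR-FRET with Eu-cAMP and labeled anti-cAMP, 671 nm | replication = singlicate | timing = compound 30 min, challenge 1 h, detection 1 h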
OPRM1-OPRD1 inv: inverse agonists of human mu-delta opioid receptor heterodimerization; P35372+P41143; cell-based MOR-DOR heterodimer luminescence, inverse agonism; inhibition, % at 9.3 µM; hit rate 0.21% among 340,000; in the data active = inhibition above about 22%, passing the limit was not always enough
MOR-DOR ag-2: promotes OPRM1-OPRD1 heterodimerization in HTR5A counter-screen | shares compounds with HTR5A ag | AID 504913 | U2OS counter-screen cells, complementation luminescence, 3 h | activation, % at 9.3 µM | hit rate 13% among 800
HTR5A ag conf: HTR5A (human) agonism, confirmation; HTR5A agonist cell assay, luminescence; hit rate 17% among 800; shares compounds with HTR5A ag; activation, % at 9.3 µM; in the data active = activation above about 17%
Large screens that a line does not name were inactive (follow-up assays come after a bar, where shown); ! = not active in a repeat. Compounds with a hit are over-represented: about 2.4% of the library has one in this group of screens. Rule as the data show it, unless noted: active = activation above about 18%; inactive = the rest.

CCCOc1ccc(CNC(=O)C2CCN(c3nnc(N4CCCC4=O)s3)CC2)cc1	none
CCS(=O)(=O)N1Cc2ccccc2CC1C(=O)Nc1ccc(OC)c(OC)c1 (stereo unspecified)	HTR5A ag 15 | MOR-DOR ag-2 inactive | HTR5A ag conf inactive
COc1ccc(-c2csc(NC(C)c3nc4cc(C(=O)NCCCO)ccc4n3Cc3ccc(C)cc3)n2)cc1 (stereo unspecified)	HTR5A ag 30.4 | MOR-DOR ag-2 inactive | HTR5A ag conf 38.2
CC1CN(c2ccccc2)CCN1C(=O)c1cc(COc2c(F)cccc2F)on1 (stereo unspecified)	HTR5A ag 14.5 | MOR-DOR ag-2 inactive | HTR5A ag conf 86.6
CCC(CC)C(=O)c1c[nH]c(C(=O)N2CCN(c3ccccc3)CC2)c1	none
CN(C)CCCN(C(=O)CCS(=O)(=O)c1ccccc1)c1nc2cc3c(cc2s1)OCO3	HTR5A ag 14.9 | MOR-DOR ag-2 inactive | HTR5A ag conf inactive
Cc1ccc(S(=O)(=O)N2CCCCC2CCNC(=O)C(=O)NCC2CCCO2)cc1 (stereo unspecified)	none
COc1ccc2nccc(/C=C/c3ccnc4ccc(OC)cc34)c2c1	none (no result: MOR-DOR ag-1, HTR5A inv ctr, HTR5A ag, OPRM1-OPRD1 inv)
CN(C)c1ccc(CN(C(=O)COc2ccccc2)C2CCS(=O)(=O)C2)cc1 (stereo unspecified)	HTR5A ag 16.5 | MOR-DOR ag-2 inactive | HTR5A ag conf inactive
O=C(CS(=O)(=O)c1ccc(F)cc1)Nc1nnc(-c2ccccc2Cl)o1	HTR5A ag 33.5 | MOR-DOR ag-2 inactive | HTR5A ag conf inactive
Cc1ccnc(NC(=O)c2cccc3ccccc23)c1	HTR5A ag 17.4 | MOR-DOR ag-2 inactive | HTR5A ag conf inactive
COc1ccc(/C=C2\SC(N3CCc4ccccc4C3)=NC2=O)cc1OC	none
Cc1cccc(Nc2nc(NCCCN3CCOCC3)nc(N)c2[N+](=O)[O-])c1	none
Nc1ccc(C(=O)N/N=C/c2cccc(Oc3ccccc3)c2)cc1	HTR5A ag 23 | MOR-DOR ag-2 inactive | HTR5A ag conf 27
COc1ccccc1N1CCN(C(c2cccs2)C(C)NC(=O)c2cccnc2)CC1 (stereo unspecified)	none
Cc1ccc(C(=O)OCC(=O)NC2CCCC(C)C2C)s1 (stereo unspecified)	none (no result: MOR-DOR ag-1, HTR5A inv ctr, HTR5A ag, OPRM1-OPRD1 inv)
Cc1nc2cc(C(F)(F)F)ccc2n1C1CCN(CC(=O)N2CCCC2)CC1	none
O=C(CSc1n[nH]c(-c2ccco2)n1)Nc1sc2c(c1C(=O)Nc1ccccc1)CCCC2	HTR5A ag 18 | MOR-DOR ag-2 inactive | HTR5A ag conf inactive
Nc1nonc1-n1nnc(C(=O)N/N=C/c2ccc(OCc3ccccc3)cc2)c1COc1ccc(F)cc1	none
O=C(NNC(=O)c1ccco1)c1csc(N2CCOCC2)n1	none
NC(=O)c1ccc(SCC(=O)NC2CCCCC2)c([N+](=O)[O-])c1	HTR5A ag 14 | MOR-DOR ag-2 inactive | HTR5A ag conf inactive
COc1ccc(C(=O)CCC(=O)NCCc2c[nH]c3ccccc23)cc1	HTR5A ag 44 | MOR-DOR ag-2 inactive | HTR5A ag conf 42
COC/C=C/C1=CC2=CC(=O)C(C)(OC(=O)c3cnc4ccccc4n3)C(=O)C2=CN1CCCOC(C)C (stereo unspecified)	HTR5A ag 18 | MOR-DOR ag-2 42 | HTR5A ag conf inactive
CCOc1ccc(S(=O)(=O)N2CCNC(=O)C2)cc1	HTR5A ag 20.4 | MOR-DOR ag-2 inactive | HTR5A ag conf inactive
O=C(CSc1ncn[nH]1)Nc1ncc(C(F)(F)F)cc1Cl	none
COc1cc(/C(C)=N/N2CCN(c3ccccc3OC)CC2)ccc1O	none
O=S(=O)(c1cccc(NC(=S)N2CCN(c3cccc(Cl)c3)CC2)c1)C(F)F	HTR5A ag 15 | MOR-DOR ag-2 31 | HTR5A ag conf inactive
CCOc1ccc(-n2c(SCC(=O)Nc3ccc(CC)cc3)nc3n[nH]c(C)c3c2=N)cc1	HTR5A ag 17.4 | MOR-DOR ag-2 inactive | HTR5A ag conf inactive
Cc1cc(C)nc(NC(=O)c2cc(-c3ccc(C)s3)nc3ccccc23)c1	none
CCCc1c(C(=O)N/N=C/c2ccco2)nnn1-c1nonc1N	none
CCc1ccc(/C=C/C(=O)c2cc(Br)ccc(=O)c2O)cc1	HTR5A ag 17 | MOR-DOR ag-2 42 | HTR5A ag conf inactive
COc1ccc(NC(=O)COc2cccc3c2OC(C)(C)C3)cc1OC	HTR5A ag 26 | MOR-DOR ag-2 inactive | HTR5A ag conf 29
CC(C(=O)OCC(=O)N1CCN(c2ccccc2)CC1)N1C(=O)c2ccccc2C1=O (stereo unspecified)	HTR5A ag 18.6 | MOR-DOR ag-2 inactive | HTR5A ag conf inactive
CN(CC(=O)Nc1ccc(Cl)cc1)C(=O)CCc1nc2sc3c(c2c(=O)[nH]1)CCCC3	HTR5A ag 20.9 | MOR-DOR ag-2 inactive | HTR5A ag conf inactive
CCNC(=S)NNc1nncc2ccccc12	HTR5A ag 16 | MOR-DOR ag-2 36 | HTR5A ag conf inactive
CN(C)S(=O)(=O)c1cccc(COC(=O)c2ccc(Cl)cc2O)c1	HTR5A ag 15.8 | MOR-DOR ag-2 39.0 | HTR5A ag conf inactive
COc1ccc(/C=C/C(=O)OCC(=O)Nc2ccc(N3CCOCC3)cc2)cc1	none
CC(C)(C)c1cc(CCC(=O)N2CCC2)cc(C(C)(C)C)c1O	none
CC(C)(C)c1ccc(C(=O)NN=C2CCCC2)cc1	HTR5A ag 14.6 | MOR-DOR ag-2 inactive | HTR5A ag conf inactive
O=S(=O)(NCc1ccc2c(c1)OCO2)c1ccc(F)c(F)c1	HTR5A ag 15 | MOR-DOR ag-2 inactive | HTR5A ag conf inactive
NS(=O)(=O)c1ccc(-n2nncc2-c2ccco2)cc1	none
Cc1ccc(NC(=O)c2cc(-c3ccccc3)nn2-c2ccccc2)cc1	none
Cc1c(N=C/C=C2/N(C)c3ccccc3C2(C)C)c(=O)n(-c2ccccc2)n1C	HTR5A ag 21.9 | MOR-DOR ag-2 inactive | HTR5A ag conf 29.3!
CC(=O)Nc1ccc(NC(=O)CCc2nc3sc4c(c3c(=O)[nH]2)CCCC4)cc1	none
O=C(COC(=O)c1ccc(S(=O)(=O)N2CCCC2)cc1)Nc1cccc(Br)c1	none
Oc1ccc(/C=N/N2CCN(C3c4ccccc4-c4ccccc43)CC2)cc1	none
COc1ccc(CCNc2ccc(N3C(=O)CC(C)C3=O)cc2[N+](=O)[O-])cc1OC (stereo unspecified)	none
CCCNC(=O)c1ccccc1NC(=O)COc1cccc2c1OC(C)(C)C2	HTR5A ag 27 | MOR-DOR ag-2 inactive | HTR5A ag conf inactive
